Results: publication PMC7246176 (Nature chemical biology, 2020)
Like-named read-outs stand apart in the source and are kept apart here.

Experiments:
[1] = molecular target: T1, DCLK1-Nluc in HCT116 cells (Homo sapiens, UniProt O15075); test: DCLK1 NanoBRET target engagement assay in HCT116 cells; format: cell-based
T1 sequence (O15075 1-729 isoform O15075-2): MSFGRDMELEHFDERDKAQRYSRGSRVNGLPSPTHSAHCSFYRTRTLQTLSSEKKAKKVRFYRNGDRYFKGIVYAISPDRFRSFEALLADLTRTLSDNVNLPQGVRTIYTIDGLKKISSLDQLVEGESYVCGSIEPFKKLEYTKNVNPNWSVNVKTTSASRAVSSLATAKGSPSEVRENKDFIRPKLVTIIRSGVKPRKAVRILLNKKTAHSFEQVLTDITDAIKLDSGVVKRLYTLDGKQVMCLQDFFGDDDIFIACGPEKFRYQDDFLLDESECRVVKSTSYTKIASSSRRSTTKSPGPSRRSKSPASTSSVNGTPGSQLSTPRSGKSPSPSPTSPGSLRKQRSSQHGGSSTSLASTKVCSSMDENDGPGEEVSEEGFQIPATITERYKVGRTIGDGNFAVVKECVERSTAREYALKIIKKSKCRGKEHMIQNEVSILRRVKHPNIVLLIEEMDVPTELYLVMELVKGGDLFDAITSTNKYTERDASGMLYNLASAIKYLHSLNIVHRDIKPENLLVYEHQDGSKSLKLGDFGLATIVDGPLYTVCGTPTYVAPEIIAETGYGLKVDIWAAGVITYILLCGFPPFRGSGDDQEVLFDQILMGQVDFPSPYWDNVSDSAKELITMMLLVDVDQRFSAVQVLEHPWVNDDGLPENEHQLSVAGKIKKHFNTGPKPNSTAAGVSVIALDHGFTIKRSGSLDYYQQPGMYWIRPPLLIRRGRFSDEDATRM

PATU-8988T cells = test: Cell viability, ultra-low adherent 3D-spheroid culture, PATU-8988T; format: cell-based, human; conditions: read-out: PATU-8988T cells 3D spheroid culture IC50, 120 h
Method in brief: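 PATU-8902 or PATU-8988T cells were plated at 100 cells/well and left overnight to adhere (2D plates) or to form spheroids (ultra-low-attachment 3D spheroid plates). Compound was pin-transferred, then 120 h incubation. Viability by CellTiter-Glo luminescence after 15 min at room temperature, normalized to DMSO-treated wells for each cell line.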

PATU-8902 cells = test: Cell viability, ultra-low adherent 3D-spheroid culture, PATU-8902; format: cell-based, human; conditions: read-out: PATU-8902 cells 3D spheroid culture IC50
Method in brief: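 PATU-8988T and PATU-8902 cells were plated at 100 cells/well in 50 μL media, either adherent (2D) or in ultra-low attachment spheroid plates (3D), overnight. Test compound was pin-transferred and cells were incubated 120 h. Viability was read by CellTiter-Glo luminescence after 15 min at room temperature. Data were normalized to DMSO-treated wells per cell line and fitted.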

ERK5 [2] = molecular target: T2, ERK5 (Homo sapiens, UniProt Q13164); test: ERK5 KINOMEscan binding assay
rat hippocampal neurons = test: Rat primary hippocampal neuron viability; format: cell-based; conditions: concentrations up to 10 μM, 24 hours
Method in brief: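 Rat primary hippocampal neurons on poly-L-lysine-coated coverslips were treated at DIV6 for 24 h with DMSO or test compound. They were then fixed in glutaraldehyde-containing cytoskeleton buffer with Triton X-100, followed by NaBH4, permeabilized in TBS with 0.5% Triton X-100, and processed for immunofluorescence.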

ERK5 [3] = molecular target: T2, ERK5; test: ERK5 cellular kinase assay in HeLa cells; format: cell-based
zebrafish = test: Toxicity evaluation during zebrafish embryonic development; format: in vivo; conditions: days 1 to 8 post-fertilization, in fish water at concentrations up to 10 μM
[4] = Maximum dose tolerability evaluation in mice; format: in vivo, C57B6/6J mice; conditions: doses up to 100 mg/kg, oral gavage daily for two weeks, no adverse effects, no loss of body weight
ERK5 [5] = molecular target: T2, ERK5; test: ERK5 32P-ATP kinase assay; format: biochemical; conditions: ERK5 kinase assay IC50, 32P-ATP; Table 1
[6] = molecular target: T3, purified, recombinant DCLK1 kinase domain (Homo sapiens, UniProt O15075); test: DCLK1 isothermal titration calorimetry; format: binding
T3 sequence (O15075 351-689 isoform O15075-2): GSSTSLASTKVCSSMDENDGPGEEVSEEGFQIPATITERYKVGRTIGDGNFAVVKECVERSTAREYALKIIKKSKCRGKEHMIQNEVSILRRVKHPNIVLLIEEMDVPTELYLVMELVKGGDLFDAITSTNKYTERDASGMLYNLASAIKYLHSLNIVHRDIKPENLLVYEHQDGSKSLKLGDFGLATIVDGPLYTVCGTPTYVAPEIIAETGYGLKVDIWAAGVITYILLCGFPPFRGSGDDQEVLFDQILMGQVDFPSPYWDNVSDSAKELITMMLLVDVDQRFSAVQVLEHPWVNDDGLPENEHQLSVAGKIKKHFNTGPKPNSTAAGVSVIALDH

T2 sequence (Q13164 whole entry): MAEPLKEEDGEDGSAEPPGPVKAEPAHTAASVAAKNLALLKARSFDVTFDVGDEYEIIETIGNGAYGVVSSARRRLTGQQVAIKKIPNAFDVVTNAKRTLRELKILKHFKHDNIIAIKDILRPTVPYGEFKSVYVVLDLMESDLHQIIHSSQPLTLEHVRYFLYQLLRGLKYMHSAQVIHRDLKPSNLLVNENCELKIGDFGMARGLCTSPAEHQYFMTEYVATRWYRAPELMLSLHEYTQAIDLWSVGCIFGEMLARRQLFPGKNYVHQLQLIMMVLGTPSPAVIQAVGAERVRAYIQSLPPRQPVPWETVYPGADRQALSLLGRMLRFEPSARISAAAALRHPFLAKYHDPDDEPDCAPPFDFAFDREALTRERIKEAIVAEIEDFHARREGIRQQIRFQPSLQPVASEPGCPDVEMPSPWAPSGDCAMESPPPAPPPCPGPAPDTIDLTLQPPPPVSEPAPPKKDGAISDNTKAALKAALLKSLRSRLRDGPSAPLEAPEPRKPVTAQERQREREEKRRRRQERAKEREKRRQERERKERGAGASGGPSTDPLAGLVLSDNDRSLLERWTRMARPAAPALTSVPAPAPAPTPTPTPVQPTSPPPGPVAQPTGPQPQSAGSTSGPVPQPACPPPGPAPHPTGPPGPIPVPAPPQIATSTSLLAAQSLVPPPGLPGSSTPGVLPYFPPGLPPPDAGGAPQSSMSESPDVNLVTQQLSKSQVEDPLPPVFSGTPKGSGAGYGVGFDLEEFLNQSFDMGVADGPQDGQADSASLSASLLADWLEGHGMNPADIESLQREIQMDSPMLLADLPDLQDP

Structure (SMILES) | IC50 ([1]; read-out: DCLK1 cellular assay IC50, nanoBRET, HCT116 cells) [µM] | IC50 (PATU-8988T cells; cell viability) [µM] | IC50 (PATU-8902 cells; cell viability, 120 h, P.R. = partial response) [µM] | IC50 (ERK5 [2]) [µM] | IC50 [1] [µM] | effect on neuronal viability (rat hippocampal neurons) | IC50 (ERK5 [3]) [µM] | effect on zebrafish CNS or other organ system development (zebrafish) | IC50 (PATU-8988T cells; Homo sapiens, PaTu 8988t) [µM] | tolerability (maximum tolerated dose study) [4] | IC50 (ERK5 [5]) [µM] | IC50 (PATU-8902 cells; Homo sapiens, PaTu 8902, 120 h) [µM] | Kd ([6]; ITC Kd, purified recombinant DCLK1 protein, Table 1) [µM] | Kd ([6]; Kd, ITC, 20 μM DCLK1, 200 μM compound, Supplementary Table 2 and text) [µM]
CCOc1cc(N2CCC(O)CC2)ccc1Nc1ncc2c(n1)N(C)c1ccccc1C(=O)N2C [XMD8-92] | 1.15 | 6.06 | > 20 | – | – | – | – | – | – | – | – | – | – | –
COc1cc(N2CCN(C)CC2)ccc1Nc1ncc2c(n1)N(C)c1ccccc1C(=O)N2CC(F)(F)F [DCLK1-IN-1] | – | – | – | 1.8 | 0.279 | no effect on neuronal viability | 5.36 | no discernable effect | > 20 | well-tolerated | 4 | > 20 | 0.055 | 0.109
